# Published values gathered from unrelated publications.
# Target: Serine/threonine-protein kinase 38-like (STK38L, Homo sapiens, UniProt Q9Y2H1)
Compound,test,setting,remaining binding [%]
Nc1ncc2c(n1)-c1c([nH]c3ccc(C#CC4CC4)cc13)CCCC2,"binding, competition with immobilised ligand",1 µM,100
CN(C)c1nccc(-c2cnn3ncccc23)n1,binding,1 µM,85
FC(F)(F)Oc1cccc(-c2cnc3ccc(-c4ccncc4)nn23)c1,"cell-free assay, competition with immobilised ligand",5 µM,89
CN(C)c1nccc(-c2cnc3ncccn23)n1,binding,1 µM,100
CNC(=O)Nc1ccc2c(c1)[C@@]1(CC2)OC(=O)N(CC(=O)N(Cc2ccc(F)cc2)[C@@H](C)C(F)(F)F)C1=O,"binding, competition with immobilised ligand",1 µM,67
C[C@@H]1CCN(c2nccc(-c3cnn4ncccc34)n2)C1,binding,1 µM,100
Cc1cnc(Nc2ccc(C(=O)N3CCC(N4CCCC4)CC3)cc2)nc1-c1cc2ccccc2s1,"binding, competition with immobilised ligand",1 µM,100
CC(C)(O)c1cncc(-c2nc3ccc(F)cc3n2C2CC2)c1,"cell-free assay, competition with immobilised ligand",1 µM,100
O=C(NCC1CCOCC1)c1n[nH]cc1NC(=O)c1c(F)cccc1F,"binding, competition with immobilised ligand",1 µM,87
COc1cnc(Nc2cccc(S(N)(=O)=O)c2)nc1N1CCN(c2ccccc2)C(=O)C1,"binding, competition with immobilised ligand",1 µM,100
O=C(NCCCN1CCOCC1)c1ccc(Nc2ncc(Cl)c(-c3ccc(Cl)s3)n2)cc1,"binding, competition with immobilised ligand",1 µM,82
COc1cccc(CNC(=O)c2nc3scc(COCc4ccc(C(=O)O)cc4)c3c(=O)[nH]2)c1,"cell-free assay, competition with immobilised ligand",1 µM,87.7
CCN1CCN(Cc2ccc(C(=O)Nc3ccc(C)c(Oc4ccc5c(c4)CC(=O)N5)c3)cc2C(F)(F)F)CC1,"binding, competition with immobilised ligand",1 µM,100
CN(CCCC(F)(F)F)c1nccc(-c2cnn3ncccc23)n1,binding,1 µM,100
N#CC1(c2ccccn2)CCN(Cc2cc(C(=O)N3CCCC3)c(=O)n3ccccc23)CC1,"cell-free assay, competition with immobilised ligand",1 µM,90
COc1ccnn2ncc(-c3ccnc(N(C)C)n3)c12,binding,1 µM,96
COc1ccc2c(c1)O[C@@H](c1ccc(OC)c(OC)c1)C[C@H]2NC(=O)C1(c2ccc3c(c2)OC(F)(F)O3)CC1,"cell-free assay, competition with immobilised ligand",1 µM,100
N[C@@H]1CCN(c2nccc(-c3cnn4ncccc34)n2)C1,binding,1 µM,100
O=C(NC[C@@H]1[C@H]2CN(C(=O)OCc3cc(C(F)(F)F)cc(C(F)(F)F)c3)C[C@@H]12)c1ccc2[nH]nnc2c1,"cell-free assay, competition with immobilised ligand",1 µM,45
COc1ncc2cc3ccccc3nc2c1C#N,"binding, competition with immobilised ligand",5 µM,87
Cc1cc(NC(=O)c2cccc(S(F)(F)(F)(F)F)c2)cc(-n2ccn3nc(-c4cccnc4)cc23)c1,"cell-free assay, competition with immobilised ligand",1 µM,100
O=C(c1ccc(Nc2ncc(Cl)c(-c3ccc(Cl)s3)n2)cc1)N1CCC(N2CCCC2)CC1,"binding, competition with immobilised ligand",1 µM,84
